Compound activity: PubChem BioAssay, Sanford-Burnham Center for Chemical Genomics
This is a sample that favours compounds with a hit; in the whole collection about 1.7% have one here.
SUMO1 PPI mod – alters human SUMO1 binding to SIM partners. P63165. AID 602429. 360,000 compounds, 0.33% hits. inhibition, % at 20 µM. SUMO1 binding to a labelled peptide, TR-FRET, 1 h; in the data active means inhibition above about 37%
Target sequence (P63165 whole entry, looked up): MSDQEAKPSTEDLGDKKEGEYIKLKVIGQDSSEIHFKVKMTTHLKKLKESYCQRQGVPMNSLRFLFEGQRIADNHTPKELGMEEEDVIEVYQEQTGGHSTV
Scp1 inh – blocks human Scp-1 phosphatase activity; AID 493091; Recombinant Scp1, phosphopeptide, malachite green phosphate absorbance; Q9GZU7; 340,000 compounds, 0.88% hits; inhibition, % at 20 µM;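 active means inhibition above about 50% at 20 µM, limit read from the data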
Target sequence (Q9GZU7 76-261 limits assumed): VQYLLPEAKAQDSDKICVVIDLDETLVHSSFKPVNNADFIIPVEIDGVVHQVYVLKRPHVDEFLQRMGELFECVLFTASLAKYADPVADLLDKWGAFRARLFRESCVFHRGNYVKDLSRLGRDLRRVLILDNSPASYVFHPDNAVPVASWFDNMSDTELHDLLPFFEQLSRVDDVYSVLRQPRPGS
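System: SCP-1 catalytic domain; Reagent: Phospho 17-mer peptide substrate; Doses: one concentration, 20 µM, with 1.0% DMSO; Incubation: 45 min room-temperature reaction, 5 min colour, 30 min stabiliser; Signal: Phosphate-binding colour reagent, absorbance read at 630 nm.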
STEP block – blocks human striatal-enriched tyrosine phosphatase. AID 588621. recombinant STEP, OMFP fluorogenic substrate, fluorescence. P54829. inhibition, % at 20 µM. 360,000 compounds, 0.25% hits;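 active means inhibition at 20 µM, scaled per plate between control wells, above about 37%, limit read from the data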
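System: isolated STEP enzyme; schedule: 20 min enzyme reaction at room temperature, protected from light; medium: Bis-Tris buffer pH 6.0, 2.5 mM DTT, 0.005% Tween 20; signal: fluorescence, 480/540 nm; dosing: single compound dose of 20 µM, 1% DMSO final; also added: OMFP substrate, 25 µM final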
DNMT1 inh – DNMT1 (human) enzyme inhibition. DNMT1 molecular beacon, Hinp1I cleavage, fluorescence. inhibition (reported as % activation of signal), % at 10 µM. 360,000 compounds, 0.83% hits; in the data active means inhibition above about 50%
LMPTP inh – blocks human LMPTP phosphatase; P24666; recombinant LMPTP-A, OMFP fluorogenic substrate, fluorescence intensity; inhibition, % at 20 µM; 360,000 compounds, 0.22% hits;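 active means compounds that cut the enzyme signal by at least half of the control window in the single-dose screen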
Target sequence (P24666 whole entry, looked up): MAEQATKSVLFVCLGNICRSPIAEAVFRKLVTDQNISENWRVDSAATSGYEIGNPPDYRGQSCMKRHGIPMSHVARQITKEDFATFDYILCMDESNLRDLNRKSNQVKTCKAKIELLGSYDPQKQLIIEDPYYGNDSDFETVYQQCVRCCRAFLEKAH
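Material: LMPTP-A; amount: 0.625 nM enzyme; doses: single 20 µM dose; times: reaction 50 min, room temperature, dark; technique: fluorescence intensity of OMFP turnover product; benchmarks: no-enzyme and uninhibited controls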
Scp-1 conf – confirmation of human Scp-1 phosphatase inhibitors. recombinant SCP-1 catalytic domain, phosphate release, malachite green absorbance. AID 540281. 2,500 compounds, 61% hits. shares compounds with Scp1 inh. inhibition, % at 20 µM
MG interference – interferes with malachite green readout, flagging false Scp-1 hits. apparent inhibition (interference), % at 20 µM. shares compounds with Scp1 inh. AID 540313. 2,500 tested, under 10 active. Colorimetric interference counterscreen, malachite green absorbance 630 nm;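 further: compounds added after enzyme reaction finished so only phosphate colour detection is probed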
Scp1 DSF – binds human Scp-1, shifting its melting temperature; shares compounds with Scp1 inh; Recombinant SCP1, Sypro Orange thermal shift Tm; thermal shift relative to vanadate control, % at 40 µM; 1,500 compounds, 25% hits; AID 540329;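 active means substances whose mean melting-temperature shift, as a percentage of the reference inhibitor's shift, reaches about 5.3%, limit read from the data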
Of the large screens only hits and unclear results are named; the others gave an inactive call (follow-up assays come after a bar, where shown).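 How the source made its calls, unless noted: active means inhibition of at least 30% at 20 µM; inactive means the rest.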

COc1ccccc1C(C)Nc1nc(-c2cccnc2)nc2ccccc12 (stereo unspecified)	Scp1 inh 61 | Scp-1 conf inactive | MG interference inactive
C[N+]1(CCCCCCC(=O)/C=N/O)CCCCCC1	Scp1 inh 95.8 | Scp-1 conf inactive | MG interference inactive
CC(C)NC(=O)CC1OC(=O)c2ccccc21 (stereo unspecified)	none
O=C1C=C(O)c2cccc(O)c2C1=O	Scp1 inh 50 | Scp-1 conf 43 | MG interference inactive | Scp1 DSF 12
O=C(N/N=C/c1ccc2nccnc2c1)c1ccc(Br)cc1	none
COc1ccc(C(=O)COC(=O)Cn2cnc3ccccc3c2=O)c(OC)c1	none
Cn1cnc(C(=O)N2CCN(c3ccccc3)CC2)c1C(=O)N1CCN(c2ccccc2)CC1	Scp1 inh 96.3 | Scp-1 conf 84.4 | MG interference inactive | Scp1 DSF inactive
Cc1sc(NC(=O)Cn2nc(C(F)(F)F)cc2C)c(C(=O)OC(C)C)c1C	Scp1 inh 63.5 | Scp-1 conf inactive | MG interference inactive
Cc1nc2ccc(C(=O)O)cc2c2c1CC(C)S2 (stereo unspecified)	Scp1 inh 79, DNMT1 inh 54 | Scp-1 conf 61 | MG interference inactive | Scp1 DSF inactive
COc1ccc(-n2c(Cc3cccn3C)nnc2SCC(=O)NCc2ccco2)cc1	none
CCOC(=O)c1c(N)n(C2CC(C)(C)NC(C)(C)C2)c2nc3ccccc3nc12	none
NC(=O)COC(=O)c1ccc(S(=O)(=O)NCc2ccco2)cc1	Scp1 inh 63.3 | Scp-1 conf 68.9 | MG interference inactive | Scp1 DSF inactive
CSc1nnc(C)c(/C=C/Nc2ccc(F)cc2F)n1	Scp1 inh 55.0 | Scp-1 conf 65.7 | MG interference inactive | Scp1 DSF inactive
O=C(Nc1ccnc(=O)[nH]1)c1sc2ccccc2c1Cl	Scp1 inh 98 | Scp-1 conf 67 | MG interference inactive | Scp1 DSF inactive
CC1CCCCC12NC(=O)N(CC(=O)N1CCN(c3ncccn3)CC1)C2=O (stereo unspecified)	none
Cc1ccc(/C=C2/C(=N)N3N=C(CC(=O)N4CCCC4)SC3=NC2=O)o1	none
CS(=O)(=O)Cc1ccc(C(=O)NC2CCCc3ccccc32)cc1 (stereo unspecified)	none
O=C(NCCCN1CCOCC1)C(=O)NCc1ccco1	none
NN1C(=O)/C(=C2/Sc3ccccc3N2CCCS(=O)(=O)O)SC1=S	Scp1 inh 84 | Scp-1 conf 73 | MG interference inactive | Scp1 DSF inactive
O=C(CSCc1ccccc1)NNc1c(F)c(F)cc(F)c1F	none
O=C1CCCN1CCCNC(=S)Nc1ccccc1Cl	none | Scp-1 conf inactive | MG interference inactive
CC(Sc1ccc(Cl)cc1)C(=O)Nc1ccc(S(=O)(=O)N2CCOCC2)cc1 (stereo unspecified)	none
COc1ccc(-c2nc(CN3CCC(C(=O)N4CCOCC4)CC3)c(C)o2)cc1OC	none
Cc1c(CCC(=O)O)c(=O)oc2cc3occ(-c4ccc(Cl)cc4)c3cc12	none
O=C1Nc2ccccc2C1=Nc1ccc(S(=O)(=O)Nc2nccs2)cc1	SUMO1 PPI mod 88, Scp1 inh 80 | Scp-1 conf 73 | MG interference inactive | Scp1 DSF 13
O=C(NCCc1ccccn1)C1CC(=O)N(Cc2ccccc2Cl)C1 (stereo unspecified)	none | Scp-1 conf inactive | MG interference inactive
COCCN1C(=O)c2oc3ccccc3c(=O)c2C1c1ccc(OC)c(OC)c1 (stereo unspecified)	Scp1 inh 60.0 | Scp-1 conf 43.7 | MG interference inactive | Scp1 DSF inactive
N#C/C(=C\c1ccc(/C=C(/C#N)c2nn(CCO)c(N)c2C#N)cc1)c1nn(CCO)c(N)c1C#N	SUMO1 PPI mod 59.6, Scp1 inh 67.8 | Scp-1 conf inactive | MG interference inactive
CCOc1ccccc1OCC(=O)NCc1ccco1	Scp1 inh 58.2 | Scp-1 conf 59.9 | MG interference inactive | Scp1 DSF inactive
O=C1SC(SCc2ccccc2)=N/C1=C\c1ccc(C(=O)O)cc1	none
O=C1CC2CCCN2C=C1I (stereo unspecified)	Scp1 inh 97 | Scp-1 conf 87 | MG interference inactive | Scp1 DSF inactive
Cc1ccc(C)c(OCCC(=O)N2CCN(S(=O)(=O)c3cc(C)ccc3C)CC2)c1	none
COc1ccc(OC)c(/C=N/N(CCC#N)C2=NS(=O)(=O)c3ccccc32)c1	Scp1 inh 76.3 | Scp-1 conf inactive | MG interference inactive
Cc1ccc(S(=O)(=O)N2CCN(C(=O)COC(=O)CCOc3ccccc3C)CC2)c(C)c1	Scp1 inh 66 | Scp-1 conf 86 | MG interference inactive | Scp1 DSF inactive
CS(=O)(=O)c1ccc(-c2sc3cc4c(cc3c2C(=O)NN2CCOCC2)OCO4)cc1	Scp1 inh 100.6 | Scp-1 conf 85.8 | MG interference inactive | Scp1 DSF inactive
CCN(CC)C(=O)C1=C(C)N(Cc2ccccc2)C(=O)C(CC(=O)NCc2cccs2)C1 (stereo unspecified)	none (no result: Scp1 inh)
CC(C)(C)S(=O)N1Cc2cc(C(=O)NCC(F)(F)F)nc(-c3cccc(-c4cccc(F)c4)c3)c2[C@@H]1CCO (stereo partly specified)	none (no result: Scp1 inh)
N#CCCN(C(=S)NC(=O)C1CCCCC1)c1ccccc1F	none
CC(C)c1ccc(OCC(=O)N2CCc3ccccc3C2)cc1	none
C/C(=N\NC(=O)c1cc(Cl)ccc1O)c1ccc(Br)s1	Scp1 inh 93 | Scp-1 conf 80 | MG interference inactive | Scp1 DSF inactive
COc1ccccc1N1CCN(C(=O)c2cc3c(s2)CCC3)CC1	Scp1 inh 85 | Scp-1 conf inactive | MG interference inactive
COCCCn1c2nc3ccccc3nc2c2c(=O)n(Cc3ccc(Cl)cc3)cnc21	none
O=C(Cc1ccccc1)NN1C(=O)c2ccccc2C1=O	none
O=C(CNC(=O)c1ccc(-c2ccccc2)cc1)Nc1cccc(CO)c1	none
Cc1ccc(S(=O)(=O)NC(=O)C2(C)CCN2C(=O)c2ccccc2)nc1 (stereo unspecified)	none (no result: Scp1 inh)
Cc1cc(C(=O)O)cc(S(=O)(=O)NNC(=O)c2cccs2)c1C	Scp1 inh 53 | Scp-1 conf inactive | MG interference inactive
Cc1ccc(C2C=CC(C#N)=CN2Cc2ccccc2)cc1 (stereo unspecified)	none (no result: Scp1 inh)
O=c1c2ccccc2sn1-c1ccc(S(=O)(=O)N2CCCCC2)cc1	none
CC(=O)Nc1cccc(/C(C)=N/NC(=O)c2ccc(NS(=O)(=O)c3cccs3)cc2)c1	Scp1 inh 64 | Scp-1 conf inactive | MG interference inactive
